A selection: hits, their analogues and other compounds. The true share with any hit is near 3.1%.
KCNQ1 pot: human KCNQ1 channel potentiation or activation; B-score at 10 µM; P51787; AID 2648; CHO-K1 KCNQ1, thallium flux FluxOR fluorescence; stronger effect = higher value; actives 0.35% (n = 310,000);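 active = fluorescence ratio B-score, a plate-corrected score, at least three library SD, with initial intensity B-score within 5 SD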
Target sequence (P51787 whole entry, looked up): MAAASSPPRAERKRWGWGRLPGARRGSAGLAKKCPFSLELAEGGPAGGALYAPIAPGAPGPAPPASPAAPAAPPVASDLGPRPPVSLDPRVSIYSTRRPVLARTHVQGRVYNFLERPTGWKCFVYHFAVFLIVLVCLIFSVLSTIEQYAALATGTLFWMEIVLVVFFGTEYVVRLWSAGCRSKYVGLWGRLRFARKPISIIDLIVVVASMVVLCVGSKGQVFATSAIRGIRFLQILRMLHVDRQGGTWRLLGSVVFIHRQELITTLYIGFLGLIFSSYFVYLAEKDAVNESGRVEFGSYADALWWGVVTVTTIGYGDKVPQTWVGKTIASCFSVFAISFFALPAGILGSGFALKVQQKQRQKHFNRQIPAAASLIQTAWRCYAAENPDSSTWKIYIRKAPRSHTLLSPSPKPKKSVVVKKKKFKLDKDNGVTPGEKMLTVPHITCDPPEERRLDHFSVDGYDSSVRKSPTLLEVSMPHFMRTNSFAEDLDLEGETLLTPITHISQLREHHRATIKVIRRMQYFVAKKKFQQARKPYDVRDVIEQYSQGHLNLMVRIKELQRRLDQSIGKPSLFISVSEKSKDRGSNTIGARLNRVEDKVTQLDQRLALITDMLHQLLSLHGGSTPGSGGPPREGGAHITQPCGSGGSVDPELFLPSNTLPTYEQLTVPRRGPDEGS
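Medium – assay buffer, equal DMSO in all wells · Material – CHO-K1 cell line with stable KCNQ1 potassium channel expression · Signal – kinetic FluxOR thallium fluorescence, 10-s 1-Hz baseline, 110-s post-stimulus read · Compound – single concentration per compound, DMSO matched to controls · Schedule – 37 °C overnight plating, 90-min dark dye load, 20-min compound pretreatment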
hERG rescue: hERG (human) protection from proarrhythmic block. actives 0.51% (n = 310,000). CHO-hERG, FluxOR thallium flux, dofetilide IC70 present. activation (rescue from dofetilide block), less the hit threshold, % at 10 µM;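 active = activation above the mean of controls blocked by dofetilide plus 5 SD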;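 note: thallium influx through hERG after potassium depolarization seen as dye fluorescence rise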
KCNK9 block: inhibitors of human KCNK9 two-pore domain potassium channel; actives 1.2% (n = 310,000); HEK293 KCNK9, FluxOR thallium flux fluorescence; stronger effect = lower value; B-score at 10 µM; Q9NPC2;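 active = ratio B-score over 3 SD below the library mean, with starting fluorescence within 5 SD of its mean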;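 note: negative B-score means less thallium flux so channel inhibition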
KCNQ1 block: inhibitors of human KCNQ1 potassium channel. B-score at 10 µM. CHO-K1 KCNQ1, FluxOR thallium flux fluorescence; stronger effect = higher value. actives 1.3% (n = 310,000);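 active = compounds whose thallium flux B-score, printed positive for inhibition, exceeds three library SD while starting fluorescence stays within three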;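 note: channel opened by potassium depolarization with thallium stimulus after 20 min compound exposure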
KCNK3 block: human KCNK3 channel inhibition, primary screen | O14649 | B-score at 10 µM | actives 0.84% (n = 340,000) | CHO-KCNK3 thallium flux, FluxOR fluorescence; stronger effect = lower value;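 active = B-score under library mean minus 4 SD, starting fluorescence ratio at most library mean plus 5 SD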;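 note: more negative B-score means stronger inhibition of thallium flux through KCNK3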
Numbers stand for hits.

Screening CCCC(=O)Nc1sc2c(c1C(=O)OCC)CC(C)(C)OC2 returned KCNQ1 pot inactive, hERG rescue inactive, KCNK9 block inactive, KCNQ1 block inactive and KCNK3 block inactive.
`CCOC(=O)Nc1ccc2c(c1)Nc1ccccc1S2` gave KCNQ1 pot inactive, hERG rescue inactive, KCNK9 block -6.61, KCNQ1 block inactive and KCNK3 block inactive.
`COc1ccc(Br)cc1/C(C)=N/NC1=NCCN1` gave KCNQ1 pot inactive, hERG rescue inactive, KCNK9 block inactive, KCNQ1 block inactive and KCNK3 block inactive.
For COc1ccc(C=C2c3ccccc3C(=O)c3ccccc32)c(OC)c1 the results were KCNQ1 pot inactive, hERG rescue inactive, KCNK9 block -8.7, KCNQ1 block inactive and KCNK3 block inactive.
N=C1/C(=C/c2coc3ccccc3c2=O)C(=O)N=C2SC(c3ccco3)=NN12 was read as KCNQ1 pot inactive, hERG rescue inactive, KCNK9 block inactive, KCNQ1 block 7 and KCNK3 block inactive.
Screening C=CCN1C(=O)S/C(=C/c2ccc(Sc3nc4ccccc4[nH]3)o2)C1=O returned KCNQ1 pot inactive, hERG rescue inactive, KCNK9 block inactive, KCNQ1 block 6 and KCNK3 block inactive.
COC(=O)c1ccc(NC(=O)Nc2ccc(F)cc2)cc1 was read as KCNQ1 pot inactive, hERG rescue inactive, KCNK9 block inactive, KCNQ1 block 6 and KCNK3 block inactive.
`CCOc1ccc(C2CC(c3ccc(OC)c(OC)c3)n3nc(N)nc3N2)cc1` (stereo not drawn) gave KCNQ1 pot inactive, hERG rescue inactive, KCNK9 block inactive, KCNQ1 block inactive and KCNK3 block inactive.
COC(=O)c1cc(NC(=O)COC(=O)C2CCC2)cc(C(=O)OC)c1 was read as KCNQ1 pot inactive, hERG rescue inactive, KCNK9 block inactive, KCNQ1 block inactive and KCNK3 block inactive.
CCC(C)(C)n1nnnc1C(c1cc2ccc(C)cc2[nH]c1=O)N(Cc1cccnc1)Cc1ccco1 (stereo not drawn) was read as KCNQ1 pot inactive, hERG rescue inactive, KCNK9 block inactive, KCNQ1 block inactive and KCNK3 block inactive.
`COc1ccc(CN2CCN(C(=O)c3cccc4ccccc34)CC2)cc1Br` gave KCNQ1 pot inactive, hERG rescue inactive, KCNK9 block -6.9, KCNQ1 block inactive and KCNK3 block inactive.
CCN(CC(=O)Nc1ccc(NC(C)=O)cc1)C(=O)c1cc(-c2ccccc2Cl)nc2ccccc12 was read as KCNK3 block inactive.
For Cn1c(C(=O)N2CCCC(C(=O)NCCN3CCOCC3)C2)cc2sccc21 (stereo not drawn) the results were KCNQ1 pot inactive, hERG rescue 7.3, KCNK9 block inactive, KCNQ1 block inactive and KCNK3 block inactive.
For O=C(Nn1c(O)c(C=C2N=c3ccccc3=N2)sc1=S)c1cccc(Cl)c1 the results were KCNQ1 pot inactive, hERG rescue 12, KCNK9 block inactive, KCNQ1 block inactive and KCNK3 block inactive.
Screening O=C(COC(=O)c1ccc(Br)o1)c1ccc(S(=O)(=O)N2CCCCC2)cc1 returned KCNK3 block inactive.
CC(=O)N1c2ccccc2Sc2ccccc21 was read as KCNQ1 pot inactive, hERG rescue inactive, KCNK9 block inactive, KCNQ1 block inactive and KCNK3 block inactive.
For CCOc1ccccc1NC(=O)C(OC(=O)c1ccccc1NS(=O)(=O)c1cccs1)c1ccccc1 (stereo not drawn) the results were KCNQ1 pot inactive, hERG rescue inactive, KCNK9 block inactive, KCNQ1 block inactive and KCNK3 block inactive.
`O=C(Nc1ccc(S(=O)(=O)Nc2cnc3ccccc3n2)cc1)c1ccc(Cl)c([N+](=O)[O-])c1` gave KCNQ1 pot inactive, hERG rescue inactive, KCNK9 block inactive, KCNQ1 block inactive and KCNK3 block inactive.
`CC(OC(=O)c1cc2c(ccc3ccccc32)oc1=O)c1nc2ccccc2s1` (stereo not drawn) gave KCNQ1 pot inactive, hERG rescue inactive, KCNK9 block inactive, KCNQ1 block 9 and KCNK3 block inactive.
For CC1CC(C)CN(CCCNS(=O)(=O)c2ccc3c(c2)oc(=O)n3C)C1 (stereo not drawn) the results were KCNQ1 pot inactive, hERG rescue inactive, KCNK9 block inactive, KCNQ1 block inactive and KCNK3 block inactive.
Screening CCC1CCCCN1C(=O)c1cccc(S(=O)(=O)Nc2cc(C(F)(F)F)ccc2Cl)c1 (stereo not drawn) returned KCNQ1 pot inactive, hERG rescue inactive, KCNK9 block inactive, KCNQ1 block 7 and KCNK3 block inactive.
`CC1CC(C)C[N+](=C2C=C(N3CCCC3)CC(C)(C)C2)C1` (stereo not drawn) gave KCNQ1 pot inactive, hERG rescue inactive, KCNK9 block inactive, KCNQ1 block 8 and KCNK3 block inactive.
For CCOc1ccc(CN(CCC#N)C(=S)NC(=O)c2ccccc2)cc1 the results were KCNQ1 pot 11, hERG rescue inactive, KCNK9 block inactive, KCNQ1 block inactive and KCNK3 block inactive.
`Cc1ccc(N=Cc2nc(-c3ccc(C)cc3)oc2O)cc1` gave KCNQ1 pot inactive, hERG rescue inactive, KCNK9 block inactive, KCNQ1 block inactive and KCNK3 block inactive.
Cc1ccc(S(=O)(=O)N2CCOCC2)cc1C(=O)O was read as KCNQ1 pot inactive, hERG rescue inactive, KCNK9 block inactive, KCNQ1 block inactive and KCNK3 block inactive.
COc1cc2ccccc2cc1C(=O)N1CCc2ccccc21 was read as KCNK3 block inactive.
For c1ccc(CCCNc2ncnc3nc[nH]c23)cc1 the results were KCNQ1 pot inactive, hERG rescue 6.0, KCNK9 block inactive, KCNQ1 block inactive and KCNK3 block inactive.
Screening CC(C)C(=O)Nc1c(-c2ccccc2F)c(=O)c2ccccc2n1C returned KCNQ1 pot 15, hERG rescue 16, KCNK9 block inactive, KCNQ1 block inactive and KCNK3 block inactive.
`O=C(Nc1ccc(Cl)cc1)c1cc2c(cc1O)[nH]c1ccccc12` gave KCNQ1 pot inactive, hERG rescue inactive, KCNK9 block inactive, KCNQ1 block inactive and KCNK3 block inactive.
Screening O=C1CSC(=S)N1/N=C/c1cc(Br)ccc1O returned KCNQ1 pot inactive, hERG rescue 7.1, KCNK9 block inactive and KCNQ1 block inactive.
For CC1(C)CC(N2CCCC2)=CC(=[N+]2CCCCCC2)C1 the results were KCNQ1 pot inactive, hERG rescue inactive, KCNK9 block inactive, KCNQ1 block inactive and KCNK3 block inactive.
Screening CCOc1ccccc1NC(=O)c1ccc(NC(=O)c2ccco2)cc1 returned KCNQ1 pot inactive, hERG rescue inactive, KCNK9 block -6.6, KCNQ1 block inactive and KCNK3 block inactive.
For COc1cc(CN2CCC(n3nccc3NC(=O)C3CC3)CC2)cc(OC)c1 the results were KCNQ1 pot inactive, hERG rescue inactive, KCNK9 block inactive, KCNQ1 block inactive and KCNK3 block inactive.
Cc1onc(-c2ccccc2Cl)c1C(=O)Nc1nnc(-c2cccc([N+](=O)[O-])c2)s1 was read as KCNQ1 pot inactive, hERG rescue inactive, KCNK9 block inactive, KCNQ1 block 11 and KCNK3 block inactive.
For CC(C)(C(=O)c1ccccc1)/[N+]([O-])=C/c1ccccc1 the results were KCNQ1 pot inactive, hERG rescue inactive, KCNK9 block inactive, KCNQ1 block inactive and KCNK3 block inactive.
Screening COCC(Cc1ccccc1)NC(=O)Cn1cc(C)c(=O)[nH]c1=O (stereo not drawn) returned KCNK3 block inactive.

From PubChem BioAssay
